Reference: ChEMBL document CHEMBL5620402, “Development of submicromolar 17β-HSD10 inhibitors and their in vitro and in vivo evaluation” (Eur J Med Chem, 2023)
Calls of active or inactive are those of the source. The calls are words filed in the database; no cut-off is given here.

What was measured:
[1] = Cmax in male albino Wistar rat plasma at 60 mg/kg, po measured upto 1440 mins by HPLC-MS analysis; assay type: ADME, organism-based
Method in brief: (§1)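 Oral gavage via blunt needle into the stomach of male wild-type rats. Dose was 60 mg/kg from a 16 mM solution in 10% NMP, 25% Kolliphor EL and 65% saline. Rats were sacrificed at 15 time-points from 5 to 1440 min, 3 per point. Plasma and brain were analysed by HPLC-MS with non-compartmental analysis; values are mean ± SE of three.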

[2] = Tmax in male albino Wistar rat plasma at 0.018 mg/kg, iv measured upto 1440 mins by HPLC-MS analysis; assay type: ADME, organism-based
Method in brief: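 Single tail-vein injection in male wild-type rats of a 25 μM dosing solution in saline with 3% DMSO, given at 0.1 mL per 100 g body weight. Three animals were killed at each of 5, 15, 30, 60, 90, 180, 240, 360 and 1440 min and exsanguinated. Plasma levels were measured by HPLC-MS. Parameters came from non-compartmental analysis, reported as mean ± SE of three.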

[3] = Half life in male albino Wistar rat plasma at 0.018 mg/kg, iv measured upto 1440 mins by HPLC-MS analysis; assay type: ADME, organism-based
Method in brief: (§2)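 Single tail-vein injection into male wild-type rats, 0.1 mL per 100 g body weight. Solutions were 20 or 25 μM in saline with 3% DMSO, giving 0.013 or 0.018 mg/kg. Rats were exsanguinated at 5–1440 min (9 time-points, 3 per point). Plasma and brain levels were measured by HPLC-MS. Parameters came from non-compartmental analysis; values are mean ± SE of three.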

[4] = Permeability coefficient in male albino Wistar rat assessed as ratio of brain AUC to plasma AUC at 60 mg/kg, po measured upto 1440 mins by HPLC-MS analysis; assay type: ADME, organism-based; method in brief: as §1
[5] = AUC (0 to 1440 mins) in male albino Wistar rat brain at 0.018 mg/kg, iv measured upto 1440 mins by HPLC-MS analysis; assay type: ADME, organism-based; details: in vivo, 24 h; method in brief: as §2
[6] = Tmax in male albino Wistar rat plasma at 60 mg/kg, po measured upto 1440 mins by HPLC-MS analysis; assay type: ADME, organism-based
Method in brief: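 Single oral gavage of a 16 mM solution (blunt needle via oesophagus into stomach) to male wild-type rats, in 10% NMP, 25% Kolliphor EL and 65% saline. Three animals were killed at each of 15 time points from 5 to 1440 min and exsanguinated. Plasma levels were measured by HPLC-MS. Non-compartmental analysis gave mean ± SE of three.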

[7] = MRT in male albino Wistar rat plasma at 0.018 mg/kg, iv measured upto 1440 mins by HPLC-MS analysis; assay type: ADME, organism-based; method in brief: as §2
[8] = molecular target: T1, 3-hydroxyacyl-CoA dehydrogenase type-2 (Homo sapiens) (UniProt Q99714); assay: Binding affinity to 17beta-HSD10 (unknown origin) assessed as increase in denaturation temperature by differential scanning fluorimetry (DSF) assay; details: dose 25-50 µM
T1 sequence (whole entry): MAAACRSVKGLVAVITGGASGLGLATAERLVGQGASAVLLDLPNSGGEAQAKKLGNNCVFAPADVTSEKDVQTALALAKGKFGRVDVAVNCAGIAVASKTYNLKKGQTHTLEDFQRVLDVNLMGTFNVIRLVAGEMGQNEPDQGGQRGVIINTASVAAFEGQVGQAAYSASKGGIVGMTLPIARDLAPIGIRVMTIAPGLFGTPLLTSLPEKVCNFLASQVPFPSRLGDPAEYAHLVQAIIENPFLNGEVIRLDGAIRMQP
Method in brief: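 Thermal shift assay with 1.43 μM 17β-HSD10 in 100 mM potassium phosphate pH 8.0 with SYPRO Orange (1:1000). Compounds were tested at 25 and 50 μmol/L. Fluorescence (Ex/Em 490/575) was recorded over 25–90 °C at 1 °C/min and Tm taken from melting curves. Triplicate; mean ± SD.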

[9] = Apparent volume of distribution in male albino Wistar rat plasma at 0.018 mg/kg, iv measured upto 1440 mins by HPLC-MS analysis; assay type: ADME, organism-based; details: read-out: Vz; method in brief: as §2
[10] = Tmax in male albino Wistar rat brain at 0.018 mg/kg, iv measured upto 1440 mins by HPLC-MS analysis; assay type: ADME, organism-based; method in brief: as §2
[11] = AUC (0 to 1440 mins) in male albino Wistar rat plasma at 0.018 mg/kg, iv measured upto 1440 mins by HPLC-MS analysis; assay type: ADME, organism-based; details: in vivo, 24 h; method in brief: as §2
[12] = Permeability coefficient in male albino Wistar rat assessed as ratio of brain AUC to plasma AUC at 0.018 mg/kg, iv measured upto 1440 mins by HPLC-MS analysis; assay type: ADME, organism-based; method in brief: as §2
[13] = Cmax in male albino Wistar rat plasma at 0.018 mg/kg, iv measured upto 1440 mins by HPLC-MS analysis; assay type: ADME, organism-based; method in brief: as §2
[14] = Half life in male albino Wistar rat plasma at 0.013 mg/kg, iv measured upto 1440 mins by HPLC-MS analysis; assay type: ADME, organism-based; method in brief: as §2
SH-SY5Y = assay: Reduction in dehydrogenase activity in human SH-SY5Y cells at 100 uM measured after 4 to 24 hrs by […] assay; assay type: functional, cell-based; details: time 4-24 hrs
Method in brief: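 SH-SY5Y cells (passages 14–18) in DMEM/F12 with 15% FBS were exposed to compound (0.1–100 μM) for 4 and 24 h. WST-1 reagent was added and the absorbance change at 440 nm was read over 0–1 h. Results are % of control cells, mean ± SD, triplicate of ≥3 experiments.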

[15] = Cmax in male albino Wistar rat brain at 0.013 mg/kg, iv measured upto 1440 mins by HPLC-MS analysis; assay type: ADME, organism-based; method in brief: as §2
[16] = MRT in male albino Wistar rat plasma at 0.013 mg/kg, iv measured upto 1440 mins by HPLC-MS analysis; assay type: ADME, organism-based; method in brief: as §2
[17] = Tmax in male albino Wistar rat brain at 0.013 mg/kg, iv measured upto 1440 mins by HPLC-MS analysis; assay type: ADME, organism-based; method in brief: as §2
[18] = Cmax in male albino Wistar rat plasma at 0.013 mg/kg, iv measured upto 1440 mins by HPLC-MS analysis; assay type: ADME, organism-based; method in brief: as §2
[19] = Permeability coefficient in male albino Wistar rat assessed as ratio of brain AUC to plasma AUC at 0.013 mg/kg, iv measured upto 1440 mins by HPLC-MS analysis; assay type: ADME, organism-based; method in brief: as §2
[20] = AUC (0 to 1440 mins) in male albino Wistar rat brain at 0.013 mg/kg, iv measured upto 1440 mins by HPLC-MS analysis; assay type: ADME, organism-based; details: in vivo, 24 h; method in brief: as §2
[21] = Tmax in male albino Wistar rat plasma at 0.013 mg/kg, iv measured upto 1440 mins by HPLC-MS analysis; assay type: ADME, organism-based; method in brief: as §2
[22] = Apparent volume of distribution in male albino Wistar rat plasma at 0.013 mg/kg, iv measured upto 1440 mins by HPLC-MS analysis; assay type: ADME, organism-based; details: read-out: Vz; method in brief: as §2
[23] = AUC (0 to 1440 mins) in male albino Wistar rat plasma at 0.013 mg/kg, iv measured upto 1440 mins by HPLC-MS analysis; assay type: ADME, organism-based; details: in vivo, 24 h; method in brief: as §2

With `O=C(Nc1ccc(O)c(Cl)c1)Nc1nc2ccc(C(=O)O)cc2s1` the Cmax [1] was 6.85 nM, the Tmax [2] was 5 min and the half-life [3] was 29.4 min. It also gave a Kp at 24 h [4] of 0.095, an AUC [5] of 34 pmol·min and a Tmax [6] of 25 min. For the same molecule, the MRT [7] was 15.7 min, the Activity [8] was “Dose-Dependent Effect” and the Vd [9] was 135 L/kg. The Tmax [10] was 90 min, the AUC [11] was 18961 pmol·min and the Kp at 24 h [12] was 0.002. The Cmax [13] was 1.54 nM.

For `CC(=O)Nc1ccc2nc(NC(=O)Nc3ccc(O)c(Cl)c3)sc2c1`, the half-life [14] was 15.8 min, the inhibition (SH-SY5Y) was “Active” and the Cmax [1] was 13.5 nM. The Cmax [15] was 0.0126 nM, the MRT [16] was 24.5 min and the Tmax [17] was 956 min. It also gave a Cmax [18] of 0.389 nM, a Kp at 24 h [19] of 0.566 and a Kp at 24 h [4] of 0.011. It also gave an AUC [20] of 3299 pmol·min, a Tmax [21] of 5 min and a Tmax [6] of 35 min. The Activity [8] was “Dose-Dependent Effect”, the Vd [22] was 147 L/kg and the AUC [23] was 5832 pmol·min.
